Results reported in ChEMBL document CHEMBL2331168, “Anticonvulsant evaluation of aminoalkanol derivatives of 2- and 4-methylxanthone” (Bioorg Med Chem, 2013).
The source made the active and inactive calls.

Legend:
Rattus norvegicus [1] = test: Anticonvulsant activity in Sprague-Dawley rat assessed as protection against maximal electroshock-induced seizures at 30 mg/kg, po after 2 hrs; format: functional, organism-based; parameters: dose 30 mg/kg
Procedure, shortened: (§1)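 Male Sprague-Dawley rats dosed orally at 30 mg/kg and tested at 0.25, 0.5, 1, 2 and 4 h. Seizures were induced by 60 Hz alternating current at 150 mA for 0.2 s through corneal electrodes, after a drop of 0.9% NaCl in each eye. Protection meant abolition of hindlimb tonic extension. Reported as protected/tested, usually 4 rats per time point.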

Rattus norvegicus [2] = test: Anticonvulsant activity in Sprague-Dawley rat assessed as protection against maximal electroshock-induced seizures at 30 mg/kg, po after 1 hr; format: functional, organism-based; parameters: dose 30 mg/kg; procedure, shortened: as §1
Rattus norvegicus [3] = test: Anticonvulsant activity in Sprague-Dawley rat assessed as protection against maximal electroshock-induced seizures at 30 mg/kg, po after 0.25 hrs; format: functional, organism-based; parameters: dose 30 mg/kg; procedure, shortened: as §1
Mus musculus [4] = test: Neurotoxicity in albino mouse assessed as minimal motor impairment at 100 mg/kg, ip after 4 hrs by rotorod test; format: toxicity, organism-based; parameters: dose 100 mg/kg, route intraperitoneal; conditions: in vivo
Procedure, shortened: (§2)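 Male albino mice (Carworth Farms No. 1) were dosed ip with suspensions in 0.5% methylcellulose and put on a 1 in. knurled rod rotating at 6 rpm at set times after dosing. Neurotoxicity meant failure to stay on the rod for at least 1 min in each of three trials. Scored as impaired/tested.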

Mus musculus [5] = test: Neurotoxicity in albino mouse assessed as minimal motor impairment at 30 mg/kg, ip after 4 hrs by rotorod test; format: toxicity, organism-based; parameters: dose 30 mg/kg, route intraperitoneal; conditions: in vivo; procedure, shortened: as §2
Mus musculus [6] = test: Neurotoxicity in albino mouse assessed as minimal motor impairment at 300 mg/kg, ip after 0.5 hrs by rotorod test; format: toxicity, organism-based; parameters: dose 300 mg/kg, route intraperitoneal; conditions: in vivo; procedure, shortened: as §2
Mus musculus [7] = test: Anticonvulsant activity in albino mouse assessed as protection against subcutaneous pentetrazole-induced seizures at 30 mg/kg, ip after 4 hrs; format: functional, organism-based; parameters: dose 30 mg/kg
Procedure, shortened: (§3)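 Male albino mice (Carworth Farms No. 1) received compound ip in 0.5% methylcellulose, then pentetrazole 85 mg/kg sc in 0.9% NaCl at 0.5 or 4 h. Mice were watched for at least 30 min. Protection meant no threshold seizure, defined as a single clonic spasm lasting at least 5 s. Scored as protected/tested.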

Mus musculus [8] = test: Anticonvulsant activity in albino mouse assessed as protection against subcutaneous pentetrazole-induced seizures at 100 mg/kg, ip after 0.5 hrs; format: functional, organism-based; parameters: dose 100 mg/kg; procedure, shortened: as §3
Mus musculus [9] = test: Anticonvulsant activity in albino mouse assessed as protection against subcutaneous pentetrazole-induced seizures at 30 mg/kg, ip after 0.5 hrs; format: functional, organism-based; parameters: dose 30 mg/kg; procedure, shortened: as §3
Mus musculus [10] = test: Anticonvulsant activity in albino mouse assessed as protection against maximal electroshock-induced seizures at 100 mg/kg, ip after 4 hrs; format: functional, organism-based; parameters: dose 100 mg/kg
Procedure, shortened: (§4)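 Male albino mice (Carworth Farms No. 1) were given the compound ip as a suspension in 0.5% methylcellulose at 3–300 mg/kg. MES testing was at 0.5 and 4 h, sometimes also at 0.25 and 1 h. Current was 60 Hz, 50 mA, 0.2 s via corneal electrodes, with saline eye drops. Protection meant no hindlimb tonic extension, scored as protected/tested.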

Mus musculus [11] = test: Anticonvulsant activity in albino mouse assessed as protection against maximal electroshock-induced seizures at 30 mg/kg, ip after 4 hrs; format: functional, organism-based; parameters: dose 30 mg/kg; procedure, shortened: as §4
Mus musculus [12] = test: Anticonvulsant activity in albino mouse assessed as protection against maximal electroshock-induced seizures at 30 mg/kg, ip after 0.5 hrs; format: functional, organism-based; parameters: dose 30 mg/kg; procedure, shortened: as §4
Mus musculus [13] = test: Neurotoxicity in albino mouse assessed as minimal motor impairment at 30 mg/kg, ip after 0.5 hrs by rotorod test; format: toxicity, organism-based; parameters: dose 30 mg/kg, route intraperitoneal; conditions: in vivo; procedure, shortened: as §2
Rattus norvegicus [14] = test: Neurotoxicity in Sprague-Dawley rat assessed as minimal motor impairment at 30 mg/kg, po after 1 hr by rotorod test; conditions: in vivo
Rattus norvegicus [15] = test: Neurotoxicity in Sprague-Dawley rat assessed as minimal motor impairment at 30 mg/kg, po after 4 hrs by rotorod test; conditions: in vivo
Rattus norvegicus [16] = test: Neurotoxicity in Sprague-Dawley rat assessed as minimal motor impairment at 30 mg/kg, po after 2 hrs by rotorod test; conditions: in vivo
Rattus norvegicus [17] = test: Neurotoxicity in Sprague-Dawley rat assessed as minimal motor impairment at 30 mg/kg, po after 0.5 hrs by rotorod test; conditions: in vivo
Rattus norvegicus [18] = test: Neurotoxicity in Sprague-Dawley rat assessed as minimal motor impairment at 30 mg/kg, po after 0.25 hrs by rotorod test; conditions: in vivo
Rattus norvegicus [19] = test: Anticonvulsant activity in Sprague-Dawley rat assessed as protection against maximal electroshock-induced seizures at 30 mg/kg, po after 4 hrs; format: functional, organism-based; parameters: dose 30 mg/kg; procedure, shortened: as §1
Rattus norvegicus [20] = test: Anticonvulsant activity in Sprague-Dawley rat assessed as protection against maximal electroshock-induced seizures at 30 mg/kg, po after 0.5 hrs; format: functional, organism-based; parameters: dose 30 mg/kg; procedure, shortened: as §1
Mus musculus [21] = test: Neurotoxicity in albino mouse assessed as minimal motor impairment at 300 mg/kg, ip after 4 hrs by rotorod test; format: toxicity, organism-based; parameters: dose 300 mg/kg, route intraperitoneal; conditions: in vivo; procedure, shortened: as §2
Mus musculus [22] = test: Anticonvulsant activity in albino mouse assessed as protection against subcutaneous pentetrazole-induced seizures at 300 mg/kg, ip after 4 hrs; format: functional, organism-based; parameters: dose 300 mg/kg; procedure, shortened: as §3
Mus musculus [23] = test: Anticonvulsant activity in albino mouse assessed as protection against subcutaneous pentetrazole-induced seizures at 100 mg/kg, ip after 4 hrs; format: functional, organism-based; parameters: dose 100 mg/kg; procedure, shortened: as §3
Mus musculus [24] = test: Anticonvulsant activity in albino mouse assessed as protection against subcutaneous pentetrazole-induced seizures at 300 mg/kg, ip after 0.5 hrs; format: functional, organism-based; parameters: dose 300 mg/kg; procedure, shortened: as §3
Mus musculus [25] = test: Anticonvulsant activity in albino mouse assessed as protection against maximal electroshock-induced seizures at 300 mg/kg, ip after 4 hrs; format: functional, organism-based; parameters: dose 300 mg/kg; procedure, shortened: as §4
Mus musculus [26] = test: Anticonvulsant activity in albino mouse assessed as protection against maximal electroshock-induced seizures at 300 mg/kg, ip after 0.5 hrs; format: functional, organism-based; parameters: dose 300 mg/kg; procedure, shortened: as §4
Mus musculus [27] = test: Neurotoxicity in albino mouse assessed as minimal motor impairment at 100 mg/kg, ip after 0.5 hrs by rotorod test; format: toxicity, organism-based; parameters: dose 100 mg/kg, route intraperitoneal; conditions: in vivo; procedure, shortened: as §2
Mus musculus [28] = test: Anticonvulsant activity in albino mouse assessed as protection against maximal electroshock-induced seizures at 100 mg/kg, ip after 0.5 hrs; format: functional, organism-based; parameters: dose 100 mg/kg; procedure, shortened: as §4

| Structure (SMILES) | Activity (Rattus norvegicus [3]) | Activity (Mus musculus [4]) | Activity (Mus musculus [5]) | Activity (Mus musculus [6]) | Activity (Mus musculus [7]) | Activity (Mus musculus [8]) | Activity (Mus musculus [9]) | Activity (Mus musculus [10]) | Activity (Mus musculus [11]) | Activity (Mus musculus [12]) | Activity (Mus musculus [13]) | Activity (Rattus norvegicus [14]) | Activity (Rattus norvegicus [15]) | Activity (Rattus norvegicus [16]) | Activity (Rattus norvegicus [17]) | Activity (Rattus norvegicus [18]) | Activity (Mus musculus [23]) | Activity (Mus musculus [24]) | Activity (Mus musculus [25]) | Activity (Mus musculus [26]) | other results |
| --- | --- | --- | --- | --- | --- | --- | --- | --- | --- | --- | --- | --- | --- | --- | --- | --- | --- | --- | --- | --- | --- |
| COc1ccc2c(=O)c3cccc(CNC(C)CO)c3oc2c1.Cl (racemic) | inactive | Toxic | Non-toxic | Toxic | inactive | inactive | inactive | inactive | inactive | inactive | Non-toxic | Non-toxic | Non-toxic | Non-toxic | Non-toxic | Non-toxic | – | – | – | – | Activity (Rattus norvegicus [1]): inactive; Activity (Rattus norvegicus [2]): inactive |
| COc1ccc2c(=O)c3cccc(CN[C@@H](C)CO)c3oc2c1 | inactive | Non-toxic | Non-toxic | – | inactive | inactive | inactive | inactive | inactive | inactive | Non-toxic | Non-toxic | Non-toxic | Non-toxic | Non-toxic | Non-toxic | inactive | inactive | Active | inactive | Activity (Rattus norvegicus [19]): inactive; Activity (Rattus norvegicus [1]): inactive; Activity (Rattus norvegicus [20]): inactive; Activity (Mus musculus [21]): Non-toxic; Activity (Mus musculus [22]): inactive |
| COc1ccc2c(=O)c3cccc(CNCC(C)O)c3oc2c1 (racemic) | – | – | Non-toxic | Toxic | inactive | inactive | inactive | – | inactive | inactive | Non-toxic | – | – | – | – | – | inactive | – | – | – | Activity (Mus musculus [27]): Toxic; Activity (Mus musculus [28]): Active |
| CC[C@@H](CO)NCc1cccc2c(=O)c3ccc(OC)cc3oc12 | inactive | – | Non-toxic | Toxic | inactive | inactive | inactive | – | inactive | inactive | – | Non-toxic | Non-toxic | Non-toxic | Non-toxic | Non-toxic | inactive | inactive | Active | Active | Activity (Rattus norvegicus [19]): inactive; Activity (Mus musculus [22]): inactive |
| COc1ccc2c(=O)c3cccc(CN[C@H](C)CO)c3oc2c1 | inactive | Non-toxic | Non-toxic | Toxic | inactive | inactive | inactive | inactive | inactive | inactive | Non-toxic | – | – | Non-toxic | – | Non-toxic | inactive | inactive | Active | Active | Activity (Rattus norvegicus [19]): inactive; Activity (Rattus norvegicus [2]): inactive; Activity (Mus musculus [21]): Toxic; Activity (Mus musculus [28]): inactive |
| CC(CO)NCc1ccc2oc3ccc(Cl)cc3c(=O)c2c1 (racemic) | inactive | Non-toxic | Non-toxic | Non-toxic | inactive | inactive | inactive | – | inactive | inactive | Non-toxic | Non-toxic | Non-toxic | Non-toxic | Non-toxic | Non-toxic | inactive | inactive | Active | inactive | Activity (Rattus norvegicus [1]): inactive; Activity (Rattus norvegicus [20]): inactive; Activity (Mus musculus [21]): Non-toxic; Activity (Mus musculus [27]): Non-toxic; Activity (Mus musculus [22]): inactive; Activity (Mus musculus [28]): inactive |
| CC[C@H](CO)NCc1cccc2c(=O)c3ccc(OC)cc3oc12 | – | Non-toxic | Non-toxic | Toxic | inactive | inactive | inactive | inactive | inactive | inactive | Non-toxic | Non-toxic | Non-toxic | Non-toxic | Non-toxic | Non-toxic | inactive | inactive | Active | Active | Activity (Rattus norvegicus [20]): inactive; Activity (Mus musculus [21]): Non-toxic; Activity (Mus musculus [27]): Non-toxic; Activity (Mus musculus [22]): inactive |
| COc1ccc2c(=O)c3cccc(CNC(C)(C)CO)c3oc2c1 | inactive | Non-toxic | Non-toxic | Toxic | inactive | inactive | inactive | inactive | inactive | inactive | Non-toxic | Non-toxic | Non-toxic | Non-toxic | Non-toxic | Non-toxic | inactive | – | – | – | Activity (Rattus norvegicus [1]): inactive; Activity (Mus musculus [27]): Toxic; Activity (Mus musculus [28]): Active |
| C[C@H](CO)NCc1ccc2oc3ccc(Cl)cc3c(=O)c2c1 | – | Non-toxic | Non-toxic | – | inactive | inactive | inactive | inactive | inactive | inactive | Non-toxic | Non-toxic | Non-toxic | Non-toxic | Non-toxic | Non-toxic | inactive | inactive | Active | Active | Activity (Rattus norvegicus [1]): inactive; Activity (Rattus norvegicus [20]): inactive; Activity (Mus musculus [21]): Non-toxic; Activity (Mus musculus [27]): Non-toxic; Activity (Mus musculus [22]): inactive |
